Laboratory results published in ChEMBL document CHEMBL4513216, “Probing the Open Global Health Chemical Diversity Library for Multistage-Active Starting Points for Next-Generation Antimalarials” (ACS Infect Dis, 2020).

Assay: Toxicity liver stage against HepG2, at 10uM
Format: cell-based
Set-up: test concentration 10 uM, cell line HepG2-A16-CD81EGFP
Settings: human, HepG2-A16-CD81EGFP cells; read-out: INHIBITION
In short: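 Uninfected HepG2-A16-CD81EGFP cells, 3 × 10^3 per well, 1536-well, plated on prespotted compound at 10 μM final, parasite-free screening media added to match infected plates; puromycin 10 μM positive, DMSO 0.5% negative; run in parallel with 48 h PbLuc assay at 37 °C, 5% CO2; viability by CellTiter-Glo luminescence, normalized to controls.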

Row | Structure (SMILES) | cytotoxicity at 10 µM
1 | COC(=O)[C@H]1CN(S(C)(=O)=O)CCN1S(C)(=O)=O | -1.37%
2 | CCS(=O)(=O)NCC(Cc1cccc(F)c1)N1CCNC1=O (stereo unspecified) | -1.89%
3 | NCc1cnc(Nc2ccccc2)nc1 | 8.55%
4 | CC(C)Nc1nc2c(c(NC3CC3)n1)CCN(C1CCOCC1)CC2 | 12.3%
5 | COCC1COCCC12CCN(C(=O)CC1=CCCCC1)CC2 (stereo unspecified) | -1.86%
6 | CN1CCN(CCO)C(=O)C12CCN(c1nccs1)CC2 | 3.88%
7 | c1cnc(NCc2n[nH]c3c2CCN(Cc2cccnc2)C3)nc1 | -7.15%
8 | CC(=O)N1CCS(=O)(=O)[C@@H]2CCN(S(=O)(=O)CC(C)C)CC[C@@H]21 | 6.1%
9 | Fc1cccc(N2CCCC3(C2)CN(c2cnccn2)CCO3)c1 (stereo unspecified) | 8.49%
10 | CCOCC1CN(Cc2ccc3c(c2)OCO3)Cc2ncn(C)c21 (stereo unspecified) | 5.61%
11 | Cc1nn(C)c2nc(C3CC3)c(Cl)c(C(=O)O)c12 | 7.44%
12 | CCOC(=O)N1CCN(C(=O)c2cc(-c3ccc(C)cc3)on2)CC1 | 5.68%
13 | CNc1[nH]nc(N)c1C(=O)Nc1ccccc1 | 6.56%
14 | Cc1nn(C)cc1CN1CCCC1c1cccc(Nc2nccs2)n1 (stereo unspecified) | 4.25%
15 | Cn1cc(CN2CCC(c3ccncc3)CC2)cn1 | 0.26%
16 | Cc1cn[nH]c1C1COCCN1S(=O)(=O)c1cn[nH]c1 (stereo unspecified) | -24.6%
17 | CN(C)c1nccc(C2CCCN(C(=O)CO)C2)n1 (stereo unspecified) | -29.1%
18 | O=C(CCc1cc(Cl)no1)N1CCC(c2cc3ncccc3cn2)CC1 | 4.76%
19 | Cc1n[nH]c(C)c1-c1nccnc1CC1CCCN(C)C1 (stereo unspecified) | -18.3%
20 | Cc1cccc(Nc2nccnc2C2CCCN2CC(N)=O)n1 (stereo unspecified) | -4.16%
21 | O=C(Cc1ccc(F)cc1)N1CCCC(c2n[nH]c3nccnc23)C1 (stereo unspecified) | 4.59%
22 | COc1cc2nc3n(c(=O)c2cc1OC)CCN(C(=O)C1CCC1)CC3 | -8.8%
23 | N#Cc1ncn(CC(=O)N2CCCC2c2cccs2)n1 (stereo unspecified) | -21.7%

Row | Structure (SMILES) | cytotoxicity at 10 µM
24 | CCNC(=O)C(C)(C)NC(=O)NCc1cccc(Br)c1 | 8.44%
25 | CCc1ncc(C(=O)NCCNc2ccncc2)s1 | -9.7%
26 | CCN(C(=O)CN1CCN(CC(C)O)CC1)C1=CCCCC1 (stereo unspecified) | 8.67%
27 | O=C(CCn1cnc2cc(F)c(F)cc21)N1CCN2CCCCC2C1 (stereo unspecified) | -12.3%
28 | COC(=O)c1ccc(CN2CCN(Cc3nc(C)no3)CC2)s1 | 4.07%
29 | N#Cc1cccnc1NCCNC(=O)NCCSC(F)(F)F | 1.2%
30 | CC(Oc1ccc(F)cc1)C(=O)N(CC(N)=O)C1CCCC1 (stereo unspecified) | 0.217%
31 | CN1CCN(C(=O)c2csnn2)c2ccccc21 | -1.15%
32 | O=C(c1cc(-n2cccn2)ccn1)N1CCOc2ccc(F)cc21 | 1.26%
33 | NC(=O)CCN(C(=O)CSc1ccc(F)cc1)c1ccc(F)cc1 | -2.17%
34 | O=C(C1CC(=O)N(c2ccccc2Br)C1)N1CCN(CC(F)(F)F)CC1 (stereo unspecified) | 7.29%
35 | CC(C)OCc1noc(C2CCCOC2)n1 (stereo unspecified) | 5.31%
36 | Cc1nnc(CN(Cc2cccc(Cl)c2)C(C)C)o1 | 1.69%
37 | Cc1ccc(C)c(C(O)CN(C)Cc2nnc3ccccn23)c1 (stereo unspecified) | -13.8%
38 | COCC(NC(=O)NCc1sc(C)nc1C)c1ccco1 (stereo unspecified) | 6.75%
39 | CCCn1nnnc1CN(C)C(C)c1ccc(C)cc1 (stereo unspecified) | -3.21%
40 | CCN1CC(=O)c2sc(NC(C)C)nc2C1 | -10.6%
41 | CN1CCN(c2nccc(-c3cncnc3C3CCCCC3)n2)CC1 | -4.33%
42 | Cc1ccc(-c2cn(C3CCN(C(=O)[C@H]4CCCO4)CC3)nn2)cc1 | -8.93%
43 | COc1cccc(CNC(=O)N2CCCC(Cn3cc(CN)nn3)C2)c1 (stereo unspecified) | -2.07%
44 | Cc1cc(CN2CCC(C3CCN(CC(C)C)CC3)C2)[nH]n1 (stereo unspecified) | -8.71%
45 | Cc1noc(C)c1-c1n[nH]c2c1CN(S(=O)(=O)c1cccnc1)CC2 | -11%
46 | CNC(=O)[C@@H]1C[C@H](N)CN1S(=O)(=O)c1cc(Cl)c(Cl)s1 | 1.27%

Row | Structure (SMILES) | cytotoxicity at 10 µM
47 | Cc1nc2c(c(=O)n1C)CCN(C(=O)Cn1cccc1)CC2 | -2.18%
48 | COc1cc(C)c(CN2CCC3(CC2)[C@H](O)C[C@@H]3OCCN)cc1C | 13.6%
49 | N#Cc1c2n(c3c(=O)[nH]cnc13)CCCCC2 | 5.5%
50 | CCN(CC)S(=O)(=O)NC1CCCc2nc(-c3ccccc3)ncc21 (stereo unspecified) | 17.2%
51 | CNC(=O)[C@@H]1C[C@@H](NC(=O)Cc2cccs2)CN1C1CCOCC1 | 2.7%
52 | CCN1CCCC(C)(C(=O)NCCc2n[nH]c(=O)[nH]2)C1 (stereo unspecified) | -1.76%
53 | Cn1ncc2c(N3CCCC(C)(O)C3)nc(-c3cccnc3)nc21 (stereo unspecified) | 9.98%
54 | c1cnc2ccc(C[C@@H]3CC[C@H](CN4CCCOCC4)O3)cc2c1 | -1.6%
55 | c1cc(-c2n[nH]c(CNc3nnc(C4CC4)o3)n2)ccn1 | -2.59%
56 | CCOc1ccc(C2CC(=O)NCc3nc(N)sc32)cc1CO (stereo unspecified) | -6.33%
57 | COc1ccc(OC2CCN(C(=O)[C@@H](N)Cc3c[nH]cn3)CC2)cc1 | 0.653%
58 | CN1C(=O)CC(C(=O)O)C12CCN(Cc1ccc(Cl)c(F)c1)CC2 (stereo unspecified) | 2.91%
59 | CC(C)[C@@H]1CN(c2ncc(F)cn2)C[C@H]1NC(=O)N(C)C | -4.03%
60 | CN(C)CC1(O)CCN(C(=O)c2cnc(-c3ccccn3)nc2)C1 (stereo unspecified) | 4.82%
61 | CC(=O)c1cnc(NCCN2CCCC(c3ccccc3)C2)nc1C (stereo unspecified) | -3.44%
62 | CCNC(=O)[C@@H]1C[C@@H](NC(=O)Cc2ccncc2)CN1Cc1ccsc1 | -0.368%
63 | CC(C)n1ccnc1C1CCN(Cc2ccc(Cl)c(F)c2)CC1 | -3.59%
64 | CCC(=O)N1CCc2[nH]cnc2C12CCN(C(=O)CCS(C)(=O)=O)CC2 | -14.4%
65 | Cc1[nH]nc(CCC(=O)N2CCCC(OCc3cccnc3)C2)c1C (stereo unspecified) | -5.07%
66 | Cn1cccc1-c1cc(C(=O)N2CCCC2c2cccnc2)[nH]n1 (stereo unspecified) | -9.32%
67 | Cc1nn(C)c(C)c1C1CCCN1C(=O)CCCc1ccccn1 (stereo unspecified) | 2.43%
68 | CNc1nc(CNC(=O)Nc2cccc(OC)c2)cs1 | -3.28%
69 | CC(C)C(C(=O)N1CCCN(c2nccs2)CC1)n1cncn1 (stereo unspecified) | -4.98%

Row | Structure (SMILES) | cytotoxicity at 10 µM
70 | Cc1ccc(NC(=O)C2CSCN2C(=O)c2cnccn2)cc1C (stereo unspecified) | -8.3%
71 | NC(=O)Cn1cc(NC(=O)N2CCCC(O)C2)cn1 (stereo unspecified) | -10.1%
72 | CCNc1cc2c(nn1)CCN(C(=O)c1nccnc1N)C2 | -16.4%
73 | CCc1nc(C2CCCN2CC(=O)N2CCc3ccccc32)no1 (stereo unspecified) | -11.2%
74 | Cn1cc(NS(=O)(=O)c2ccc(F)c(F)c2)ccc1=O | -9.59%
75 | Cc1noc(CN2CCN(C(=O)N(C)C)CC2)n1 | -1.22%
76 | COc1ccc(-c2nnc(CNCCn3cccn3)o2)cc1 | -14.5%
77 | CCc1nc(C2CCCN2C(=O)c2ccc(N3CCCC3)nn2)no1 (stereo unspecified) | -3.27%
78 | CCc1nc(C)ncc1C(=O)N1CCOC(c2nc(C)n[nH]2)C1 (stereo unspecified) | -7.88%
79 | CC(C)CN1CCN(C(=O)c2ccn(C)c(=O)c2)CC1 | -17.2%
80 | CC(c1cccc(S(N)(=O)=O)c1)N(C)CCCOc1ccccc1 (stereo unspecified) | -1.99%
81 | COc1c(C2CCCN2C(=O)c2cccnc2N(C)C)c(C)nn1C (stereo unspecified) | -7.62%
82 | Cc1nc2ccccc2nc1CN(C)C1CCCN(c2cccnn2)C1 (stereo unspecified) | -9.71%
83 | Cc1cccc(-c2nc(C)nn2CC(=O)NC2CCCC2)c1 | -12.5%
84 | CC(=O)N1CCC[C@H]1C(=O)NCCOc1cccc(Cl)c1 | -8.78%
85 | CN(C)CC1CN(Cc2csc(C3CCCC3)n2)CCO1 (stereo unspecified) | -7.32%
86 | COc1ncccc1CNC(=O)c1cccnc1O | -4.02%
87 | Cc1c(F)cc(C(=O)O)cc1S(=O)(=O)Nc1cccc(C(F)F)c1 | -1.35%
88 | Cn1cc(CN2CCCN(C(=O)c3cc[nH]n3)CC2)cn1 | -8.72%
89 | CCn1cc(NC(=O)NCC(O)COc2cccc(F)c2)cn1 (stereo unspecified) | -2.86%
90 | O=C(Nc1cnn(CCN2CCOCC2)c1)c1cc(F)ccc1F | -8.8%
91 | CCn1ccnc1CN1CCN(CCOc2cccc(C#N)c2)CC1 | -6.95%
92 | CCOc1ccc(S(=O)(=O)NC(=O)CCC2CCCO2)cc1 (stereo unspecified) | -11.5%

Row | Structure (SMILES) | cytotoxicity at 10 µM
93 | CCNC(=O)[C@@H]1CCCN1C1(C(=O)NC)CCC1 | -1.66%
94 | COc1ccc(CN(Cc2cnc(N)nc2)CC2CCCO2)c(OC)c1 (stereo unspecified) | -0.438%
95 | Cn1cc(CN2C[C@H]3CCC[C@@H](CNc4nccn4C)[C@H]3C2)cn1 | 10.9%
96 | Cc1ccc(CN2CCCn3nnc(COCC4CC4)c3C2)s1 | -6.51%
97 | O=S(=O)(c1cccs1)N1CCCn2nnc(CN3CCCCC3)c2C1 | -17.5%
98 | CC(C)CNC(=O)[C@H]1CCS(=O)(=O)[C@@H]2CN(CC(C)C)C[C@H]12 | -1.66%
99 | CC(C)CN1C(=O)C2(CCN(Cc3ccoc3)C2)c2ccccc21 (stereo unspecified) | 4.82%
100 | Cn1cc(CN2CCc3c(cnc(-c4ccccc4)c3C(=O)O)C2)cn1 | 4.2%
101 | CC[C@@H]1N(Cc2ccsc2)CCC[C@]12CCC(=O)N2C | 10%
102 | Cc1noc(C)c1CN1CCc2cnn(C)c2C1COCC1CC1 (stereo unspecified) | 10.7%
103 | Cc1nnc([C@]23COC[C@H]2CN(Cc2cnn(C)c2)C3)o1 | -3.77%
104 | Cc1cc2c(=O)n3c(nc2s1)CCN(Cc1c[nH]cn1)CC3 | -17.6%
105 | CCOCC(=O)N1CCc2c(CN(C)C)nn(C(C)C)c2C1 | -2.63%
106 | Cn1cncc1CNC1CC2(CCN(S(C)(=O)=O)CC2)c2ccccc21 (stereo unspecified) | 1.55%
107 | CCS(=O)(=O)N1CCC2(CCC(N3CCCC3)c3ccccc32)CC1 (stereo unspecified) | 0.257%
108 | Cc1ccc(CN2CC[C@@H]3[C@@H](CO[C@H]3CN3CCN(C)CC3)C2)cc1 | -2.74%
109 | c1cncc(C2COC3(CCN(CC4CCOCC4)CC3)C2)c1 (stereo unspecified) | -10.4%
110 | O=C(Cn1c(=O)[nH]c2cn(-c3ccccc3)c(=O)n21)Nc1ccccc1 | 18.6%
111 | CC(C)Cn1nccc1NC(=O)CN1CCOC(Cn2cccn2)C1 (stereo unspecified) | -12%
